Source: article PMC5302092 (Cell, 2017)
Residues, ends and D or L forms follow the SMILES beside them. *: point of attachment. Octanoyl = CCCCCCCC(=O)*

Experiments:
cathepsin L = cathepsin L (Homo sapiens, UniProt P07711); experiment: in vitro protease inhibition assay, cathepsin L; assay type: biochemical; settings: result in words
Method in brief: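 Commercial cathepsin L (0.02 μg/ml) in 50 mM MES pH 5.5 with 5 mM DTT. Substrate z-FR-AMC at 20 μM added last to the enzyme/test compound mix; final DMSO below 5%. Fluorescence read-out; leupeptin as positive control. Normalized activity data were curve-fitted.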

cathepsin S = cathepsin S (Homo sapiens, UniProt P25774); experiment: in vitro protease inhibition assay, cathepsin S; assay type: biochemical; settings: read-out: activity against cathepsin S (IC50)
Method in brief: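 Commercial cathepsin S pre-activated for 2 h at 10 μg/ml in 50 mM MES pH 5.5 with 5 mM DTT, then diluted to 100 ng/ml. Assayed with 10 μM z-FR-AMC, which was added last to the enzyme/test compound mix; final DMSO below 5%. Fluorogenic read-out; leupeptin as positive control. Normalized activity data fitted to give IC50.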

[1] = molecular target: cathepsin L (CTSL1) catalytic cysteine Cys138 (Homo sapiens, UniProt P07711); experiment: competitive isoTOP-ABPP, THP-1 membrane fraction, cathepsin L; assay type: binding; settings: 250 nM, THP-1 membranes; R > 5 = targeted
Method in brief: (§1)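 THP-1 cells grown in RPMI with 10% FBS, penicillin, streptomycin, glutamine and 50 μM βME (37 °C, 5% CO2, <10 passages). Differentiated with 200 nM PMA for 18 h, then 3 more days. Sonicated lysate spun at 100,000 g for 45 min; membrane fraction set to 1.5 mg/mL. Test compound (final 25 μM, 2.5 μM or 250 nM) or 1% TFA water vehicle for 30 min, then 100 μM IA-alkyne for 30 min, ambient temperature.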

[2] = molecular target: cathepsin C (CTSC) catalytic cysteine Cys258 (Homo sapiens, UniProt P53634); experiment: competitive isoTOP-ABPP, THP-1 membrane fraction, cathepsin C; assay type: binding
Method in brief: as §1

cathepsin B (CTSB) = cathepsin B (CTSB) (Homo sapiens, UniProt P07858); experiment: competitive isoTOP-ABPP, THP-1 membrane fraction, cathepsin B; assay type: binding; settings: 250 nM, THP-1 membranes
Method in brief: as §1

cathepsin H (CTSH) = molecular target: T1, cathepsin H (CTSH) (Homo sapiens, UniProt P09668); experiment: competitive isoTOP-ABPP, THP-1 membrane fraction, cathepsin H; assay type: binding; settings: 250 nM, THP-1 membranes
T1 sequence (P09668 98-335): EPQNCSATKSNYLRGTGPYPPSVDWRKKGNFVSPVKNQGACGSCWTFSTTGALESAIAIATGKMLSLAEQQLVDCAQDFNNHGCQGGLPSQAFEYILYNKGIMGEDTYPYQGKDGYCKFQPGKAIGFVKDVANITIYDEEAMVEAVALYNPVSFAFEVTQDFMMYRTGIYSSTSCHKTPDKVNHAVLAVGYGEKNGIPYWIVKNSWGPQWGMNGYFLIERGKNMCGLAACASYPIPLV
Method in brief: as §1

cathepsin S (CTSS) = cathepsin S (CTSS) (Homo sapiens, UniProt P25774); experiment: competitive isoTOP-ABPP, THP-1 membrane fraction, cathepsin S; assay type: binding
Method in brief: as §1

cathepsin Z (CTSZ) = cathepsin Z (CTSZ) (Homo sapiens, UniProt Q9UBR2); experiment: competitive isoTOP-ABPP, THP-1 membrane fraction, cathepsin Z; assay type: binding
Method in brief: as §1

[3] = competitive isoTOP-ABPP, proteome-wide cysteine selectivity; assay type: binding, human; settings: THP-1, Ramos, H1975 proteomes
Method in brief: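 Proteomes came from THP-1 (RPMI, 10% FBS, βME, PMA-differentiated), Ramos (RPMI, 10% FBS) and H1975 (DMEM, 20% FBS) cells. Sonicated and split at 100,000 g into soluble and membrane fractions (1.5 mg/mL); some lysed into sodium acetate at pH 5 or 5.5. Test compound or vehicle for 30 min, then 100 μM IA-alkyne for 30 min, then isotopic biotin-tag click, enrichment, trypsin/TEV digests and LC-MS/MS. Cysteines with heavy/light MS1 ratio R > 5 called targeted.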

cathepsin S (CTSS), sequence (P25774 115-331): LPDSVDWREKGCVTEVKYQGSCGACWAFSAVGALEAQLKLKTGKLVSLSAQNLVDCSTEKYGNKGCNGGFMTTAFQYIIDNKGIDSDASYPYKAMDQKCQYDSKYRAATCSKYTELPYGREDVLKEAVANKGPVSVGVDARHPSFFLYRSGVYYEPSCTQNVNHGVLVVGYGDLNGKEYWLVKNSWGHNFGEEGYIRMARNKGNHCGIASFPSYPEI
cathepsin C (CTSC) catalytic cysteine Cys258, sequence (P53634 25-463): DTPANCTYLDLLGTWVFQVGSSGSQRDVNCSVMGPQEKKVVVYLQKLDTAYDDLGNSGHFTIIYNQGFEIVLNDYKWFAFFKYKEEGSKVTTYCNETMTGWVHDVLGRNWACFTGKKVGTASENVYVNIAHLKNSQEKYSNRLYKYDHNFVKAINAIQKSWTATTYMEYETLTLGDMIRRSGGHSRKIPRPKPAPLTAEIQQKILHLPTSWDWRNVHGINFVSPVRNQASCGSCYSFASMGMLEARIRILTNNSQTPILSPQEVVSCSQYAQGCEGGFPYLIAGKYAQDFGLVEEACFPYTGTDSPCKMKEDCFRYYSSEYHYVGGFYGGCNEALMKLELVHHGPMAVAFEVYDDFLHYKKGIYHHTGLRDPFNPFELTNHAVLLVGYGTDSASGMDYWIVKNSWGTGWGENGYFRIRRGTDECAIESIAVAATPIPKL
cathepsin Z (CTSZ), sequence (Q9UBR2 62-303): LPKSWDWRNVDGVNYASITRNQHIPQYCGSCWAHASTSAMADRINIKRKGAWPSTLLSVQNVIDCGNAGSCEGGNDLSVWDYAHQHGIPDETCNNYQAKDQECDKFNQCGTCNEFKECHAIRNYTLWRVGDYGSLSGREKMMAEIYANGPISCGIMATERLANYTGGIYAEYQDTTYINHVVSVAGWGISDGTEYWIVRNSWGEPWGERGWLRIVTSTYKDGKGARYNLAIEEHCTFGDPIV
cathepsin S, sequence (P25774 115-331, species assumed): as the sequence (P25774 115-331) above
cathepsin L, sequence (P07711 114-333, species assumed): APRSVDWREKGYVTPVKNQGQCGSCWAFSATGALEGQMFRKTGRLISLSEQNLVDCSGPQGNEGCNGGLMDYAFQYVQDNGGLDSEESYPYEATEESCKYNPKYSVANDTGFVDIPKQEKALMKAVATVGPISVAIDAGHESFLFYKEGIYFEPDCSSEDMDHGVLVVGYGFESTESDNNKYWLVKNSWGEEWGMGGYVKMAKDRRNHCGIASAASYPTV
cathepsin L (CTSL1) catalytic cysteine Cys138, sequence (P07711 114-333): as the sequence (P07711 114-333, species assumed) above

inhibitory activity against cathepsin L (IC50) (cathepsin L)	IC50 (cathepsin S) [nM]	R value (heavy/light MS1 ratio), blockade of IA-alkyne labeling of CTSL1 Cys138 [1]	R value (heavy/light MS1 ratio), CTSC catalytic cysteine Cys258 ([2]; 250 nM, THP-1 membranes)	R value (heavy/light MS1 ratio), CTSC ([2]; 25 μM, THP-1)	R value (heavy/light MS1 ratio), CTSB (cathepsin B (CTSB))	R value (heavy/light MS1 ratio), CTSH (cathepsin H (CTSH))	R value (heavy/light MS1 ratio), CTSS (cathepsin S (CTSS); 250 nM, THP-1 membranes)	R value (heavy/light MS1 ratio), CTSS (cathepsin S (CTSS); 25 μM, THP-1)	R value (heavy/light MS1 ratio), CTSZ (cathepsin Z (CTSZ); 250 nM, THP-1 membranes)	R value (heavy/light MS1 ratio), CTSZ (cathepsin Z (CTSZ); 25 μM, THP-1)	Compound	R value (heavy/light MS1 ratio), non-cathepsin cysteines (no additional targets) [3]
undetectable activity	13	–	–	–	–	–	–	–	–	–	CCCCCCCC(=O)N[C@@H](CCSC)C(=O)N[C@H](C=O)Cc1ccccc1 [Compound 16, N-octanoyl-Met-Phe-H] (Octanoyl-Met-Phe-aldehyde)	–
–	–	> 20	> 2.78	> 5	< 2.0	< 2.0	< 2.0	> 5	< 2.0	> 5	N[C@@H](Cc1ccccc1)C(=O)N[C@H](C=O)Cc1ccccc1 [Phe-Phe-H] (H-Phe-Phe-aldehyde)	< 2.0
